Here are results for eight compounds from ChEMBL document CHEMBL1125582, “4-hydroxythiazole inhibitors of 5-lipoxygenase” (J Med Chem, 1991).

Assay [1] deals with T1, Arachidonate 12-lipoxygenase (Rattus norvegicus) (UniProt Q02759).
T1 sequence (whole entry): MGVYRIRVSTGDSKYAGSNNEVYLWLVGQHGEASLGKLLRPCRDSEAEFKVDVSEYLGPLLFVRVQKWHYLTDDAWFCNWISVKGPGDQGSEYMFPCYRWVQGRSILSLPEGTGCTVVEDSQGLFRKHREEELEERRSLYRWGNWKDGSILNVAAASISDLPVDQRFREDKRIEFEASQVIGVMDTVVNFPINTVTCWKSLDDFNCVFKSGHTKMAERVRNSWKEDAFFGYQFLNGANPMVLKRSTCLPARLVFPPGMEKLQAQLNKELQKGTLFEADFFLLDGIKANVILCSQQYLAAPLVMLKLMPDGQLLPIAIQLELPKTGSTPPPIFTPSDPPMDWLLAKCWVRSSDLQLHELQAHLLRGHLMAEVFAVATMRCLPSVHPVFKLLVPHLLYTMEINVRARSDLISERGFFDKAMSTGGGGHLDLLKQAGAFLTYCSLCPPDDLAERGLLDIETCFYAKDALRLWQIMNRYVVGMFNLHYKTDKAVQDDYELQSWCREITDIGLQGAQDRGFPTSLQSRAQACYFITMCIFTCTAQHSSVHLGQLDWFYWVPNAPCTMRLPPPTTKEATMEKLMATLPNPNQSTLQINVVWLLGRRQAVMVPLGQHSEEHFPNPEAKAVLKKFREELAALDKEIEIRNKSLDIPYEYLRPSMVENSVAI
Description: The compound was tested for the in vitro inhibition of platelet 12-lipoxygenase at a concentration of 100 uM.

Assay [2] relates to 15-lipoxygenase (Glycine max). Description: The compound was tested for the in vitro inhibition of 15-lipoxygenase of soybean at a concentration of 10 uM. The following applies: at 10 µM.
In assay [3] the test system is cyclooxygenase (Ovis aries). Description: The compound was tested for the in vitro inhibition of Prostaglandin G/H synthase of sheep seminal vesicle at a concentration of 30 uM.
Assay [4] addresses T1, Arachidonate 12-lipoxygenase (Rattus norvegicus). Kind of assay: The compound was tested for the in vitro inhibition of platelet 12-lipoxygenase at a concentration of 30 uM.
Assay [5] concerns 15-lipoxygenase (Glycine max). Kind of assay: The compound was tested for the in vitro inhibition of 15-lipoxygenase of soybean at a concentration of 100 uM. The following applies: at 100 µM.
The target of assay [6] is T2, Polyunsaturated fatty acid 5-lipoxygenase (Rattus norvegicus, UniProt P12527).
T2 sequence (P12527 whole entry): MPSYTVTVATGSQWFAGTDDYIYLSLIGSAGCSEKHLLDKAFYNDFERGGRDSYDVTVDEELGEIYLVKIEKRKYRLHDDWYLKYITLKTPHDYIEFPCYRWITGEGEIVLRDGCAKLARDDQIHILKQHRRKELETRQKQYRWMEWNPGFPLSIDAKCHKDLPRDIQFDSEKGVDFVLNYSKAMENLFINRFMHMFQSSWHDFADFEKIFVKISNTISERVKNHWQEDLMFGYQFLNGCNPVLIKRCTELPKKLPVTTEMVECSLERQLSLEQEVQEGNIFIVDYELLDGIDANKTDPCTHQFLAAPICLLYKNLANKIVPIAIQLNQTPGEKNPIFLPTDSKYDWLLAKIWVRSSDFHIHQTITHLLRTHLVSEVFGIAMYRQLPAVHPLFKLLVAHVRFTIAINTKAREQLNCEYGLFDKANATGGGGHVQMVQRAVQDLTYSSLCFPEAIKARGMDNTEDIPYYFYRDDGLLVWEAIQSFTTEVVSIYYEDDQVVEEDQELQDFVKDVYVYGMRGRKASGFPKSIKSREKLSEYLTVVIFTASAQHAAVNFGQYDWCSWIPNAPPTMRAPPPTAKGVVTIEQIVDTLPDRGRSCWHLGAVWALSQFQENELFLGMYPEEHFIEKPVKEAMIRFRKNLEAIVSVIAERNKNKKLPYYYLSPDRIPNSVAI
Description: The compound was tested for the in vitro inhibition of 5-lipoxygenase from the 20000 g supernatant of RBI-1 cells. In kind it is cell-based. The method, boiled down: (§1)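 20000g supernatant of homogenized RBL-1 cells (7.5 × 10⁶ cell equiv/mL) preincubated 20 min at 37 °C with inhibitor or 2% Me₂SO vehicle in pH 6.8 BES/PIPES buffer with EDTA, NaCl, 0.7 mM CaCl₂. Reaction started with 66 μM [¹⁴C]arachidonic acid. [¹⁴C]-5-HETE counted by scintillation, corrected for [³H]-5-HETE recovery.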

The target of assay [7] is T3, Polyunsaturated fatty acid 5-lipoxygenase (Rattus norvegicus) (UniProt P12527).
T3 sequence (whole entry): T2 sequence (P12527 whole entry)
Description: The compound was tested for the in vitro inhibition of 5-lipoxygenase (5-lo) from the 20000 g supernatant of RBI-1 cells measured at a concentration of 30 uM. It is filed as cell-based. In short, it runs like this: as §1

The target in assay [8] is T4, Polyunsaturated fatty acid 5-lipoxygenase (Homo sapiens, UniProt P09917).
T4 sequence (P09917 whole entry): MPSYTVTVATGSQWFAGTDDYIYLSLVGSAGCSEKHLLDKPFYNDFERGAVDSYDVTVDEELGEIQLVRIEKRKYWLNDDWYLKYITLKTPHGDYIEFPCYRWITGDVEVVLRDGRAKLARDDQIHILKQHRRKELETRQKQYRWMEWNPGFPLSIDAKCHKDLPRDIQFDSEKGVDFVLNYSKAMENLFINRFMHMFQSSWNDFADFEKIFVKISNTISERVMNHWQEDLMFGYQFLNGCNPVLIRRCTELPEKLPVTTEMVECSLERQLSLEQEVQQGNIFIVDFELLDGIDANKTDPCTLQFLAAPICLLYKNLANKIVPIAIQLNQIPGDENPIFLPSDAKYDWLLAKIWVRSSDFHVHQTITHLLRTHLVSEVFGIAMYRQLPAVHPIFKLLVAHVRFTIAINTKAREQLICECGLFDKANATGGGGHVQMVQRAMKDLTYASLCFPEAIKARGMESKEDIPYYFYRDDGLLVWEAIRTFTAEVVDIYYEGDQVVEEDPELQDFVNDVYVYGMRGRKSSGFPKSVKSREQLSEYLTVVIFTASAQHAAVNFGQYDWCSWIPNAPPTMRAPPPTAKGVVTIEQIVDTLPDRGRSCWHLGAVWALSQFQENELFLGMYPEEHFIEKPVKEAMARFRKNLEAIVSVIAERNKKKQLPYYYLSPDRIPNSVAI
Description: The compound was tested for the inhibition of 5-lipoxygenase (5-lo) in human whole blood (HWBL). It is filed as tissue-based. The method, boiled down:
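Heparinized (20 units/mL) human blood preincubated 15 min at 37 °C with compound or vehicle. Challenged with A23187 in DMSO (final 50 μM) for 30 min, then chilled and centrifuged. Plasma extracted with 4 volumes methanol for at least 2 h at 3 °C. LTB₄ measured by RIA or EIA.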

Assay [9] addresses T2, Polyunsaturated fatty acid 5-lipoxygenase. Description: In vitro inhibition of 5-lipoxygenase (5-lo) from the 20000 g supernatant of RBI-1 cells. It is filed as cell-based.
Assay [10] shares this target. Description: The compound was tested for the inhibition of 5-lipoxygenase (5-lo) in homogenized rat basophilic leukemia (RBL-1) cells. It is filed as cell-based. The method, boiled down:
as §1

Assay [11] deals with T3, Polyunsaturated fatty acid 5-lipoxygenase (Rattus norvegicus). Kind of assay: The compound was tested for the in vitro inhibition of 5-lipoxygenase (5-lo) from the 20000 g supernatant of RBI-1 cells at a concentration of 32 uM. In kind it is cell-based. The method, boiled down: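 RBL-1 cell homogenate, 20000g supernatant (7.5 × 10⁶ cell equiv/mL), preincubated 20 min at 37 °C with inhibitor or 2% Me₂SO vehicle in pH 6.8 BES/PIPES/EDTA/NaCl/CaCl₂ buffer; reaction started with 66 μM [¹⁴C]arachidonic acid. [¹⁴C]-5-HETE counted by scintillation, corrected by [³H]-5-HETE recovery; percent reduction vs control, single 32 μM concentration.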

Consider `COC(=O)c1ccc(-c2nc(O)c(C)s2)cc1`, for which the inhibition was found to be 0% in assay [1], 52% in assay [2] and 6% in assay [3].
Turning to `Oc1nc(-c2ccccc2)sc1-c1ccccc1`, the inhibition in assay [4] was found to be 12%; in assay [5], 50%; in assay [3], 47%.
Turning to `Cc1sc(-c2ccccc2)nc1O`, the figures for the inhibition in [1], in assay [2] and in assay [3] were 51%, 44% and 32%, respectively.
Compound `CN(O)C(=O)Cc1sc(-c2ccccc2)nc1O` showed an IC50 in assay [6] of 4400 nM.
For the compound `O=C1CSC(c2ccccc2)=N1`, in assay [7], the inhibition came to 26%.
With `CCCOC(=O)Oc1nc(-c2ccccc2)sc1CCC`, the IC50 turned out to be 2200 nM in assay [8], 3300 nM in assay [9] and 1400 nM in [10].
With `COP(=O)(OC)Oc1nc(-c2ccccc2)sc1-c1ccccc1`, in assay [11], the inhibition came to 14%.
For the compound `O=C1CSC(c2cccnc2)=N1`, the inhibition in [7] worked out at 8%.
